# Data from ChEMBL document CHEMBL6134796, “Development and Evaluation of Indole-Based Phospholipase D Inhibitors for Lung Cancer Immunotherapy” (J Med Chem, 2025).
# pIC50: −log10 of the molar value. Active and inactive are the calls of the source. The calls are words filed in the database; no cut-off is given here.
# Key:
# [1] = Metabolic stability in human plasma assessed as parent compound remaining at 10 uM measured after 120 mins; type: ADME, cell-free; settings: read-out: Stability
# Summary of the method: (§1)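 Citrated human plasma spiked to final 10 μM, incubated at 37 °C for 0, 30 and 120 min; quenched with acetonitrile containing internal standard, vortexed, centrifuged at 4 °C; parent remaining quantified by LC-MS/MS in MRM mode on C18 column, formic acid water/acetonitrile gradient.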
# [2] = target: T1, Phospholipase D1 (Homo sapiens) (UniProt Q13393); assay: Binding affinity to PLD1 in human A549 cells assessed as protection against pronase E-mediated proteolysis at 2 to 20 uM incubated for 1 hr by DARTS assay; type: cell-based; settings: dose 2-20 µM
# T1 sequence (whole entry): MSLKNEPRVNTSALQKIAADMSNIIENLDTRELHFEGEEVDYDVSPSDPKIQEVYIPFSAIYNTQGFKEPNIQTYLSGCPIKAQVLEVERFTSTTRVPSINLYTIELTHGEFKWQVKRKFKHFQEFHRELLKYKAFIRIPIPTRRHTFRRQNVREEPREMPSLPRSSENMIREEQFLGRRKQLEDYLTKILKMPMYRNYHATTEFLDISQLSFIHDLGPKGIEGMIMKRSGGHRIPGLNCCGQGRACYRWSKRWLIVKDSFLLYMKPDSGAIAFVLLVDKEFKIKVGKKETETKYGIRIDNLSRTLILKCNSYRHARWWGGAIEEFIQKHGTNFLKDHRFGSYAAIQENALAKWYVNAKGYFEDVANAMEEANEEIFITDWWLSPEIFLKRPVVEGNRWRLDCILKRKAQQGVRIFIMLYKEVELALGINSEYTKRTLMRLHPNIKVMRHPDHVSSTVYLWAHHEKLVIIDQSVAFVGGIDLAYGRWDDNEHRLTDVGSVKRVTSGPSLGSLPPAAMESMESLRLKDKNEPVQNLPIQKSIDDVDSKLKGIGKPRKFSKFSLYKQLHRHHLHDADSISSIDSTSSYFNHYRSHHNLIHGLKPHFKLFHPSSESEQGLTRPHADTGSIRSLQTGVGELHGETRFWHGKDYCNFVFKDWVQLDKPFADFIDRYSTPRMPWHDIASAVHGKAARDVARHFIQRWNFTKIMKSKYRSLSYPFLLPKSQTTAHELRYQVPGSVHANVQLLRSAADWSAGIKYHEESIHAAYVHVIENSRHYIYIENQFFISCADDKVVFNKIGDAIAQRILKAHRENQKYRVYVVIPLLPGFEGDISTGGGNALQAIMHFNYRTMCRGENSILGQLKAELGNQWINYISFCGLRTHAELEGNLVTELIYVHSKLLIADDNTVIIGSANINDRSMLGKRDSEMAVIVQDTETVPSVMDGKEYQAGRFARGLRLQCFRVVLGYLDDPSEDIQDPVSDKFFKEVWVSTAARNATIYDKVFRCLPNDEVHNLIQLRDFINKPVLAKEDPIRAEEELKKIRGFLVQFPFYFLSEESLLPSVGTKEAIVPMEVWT
# Summary of the method: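 A549 lysates made in buffer with protease and phosphatase inhibitors. Lysates were incubated with compound for 1 h at room temperature, then digested with Pronase for 10 min at RT. Digestion was quenched in SDS loading buffer by boiling 5 min. PLD1 and β-tubulin were detected by immunoblot.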
# [3] = system: A549; assay: Inhibition of colony formation in human A549 cells incubated for 48 hrs by crystal violet staining based analysis; type: functional, cell-based
# Summary of the method: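 A549 cells seeded at 500 to 1,000 per well; compound added 48 h after seeding, then 48 h further incubation; medium changed every 3 days, kept 10 days total; fixed in 4% PFA 20 min, crystal violet 30 min; colonies counted by image analysis.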
# [4] = Metabolic stability in human plasma assessed as parent compound remaining at 10 uM measured after 30 mins; type: ADME, cell-free; settings: read-out: Stability; summary of the method: as §1
# [5] = system: Lewis lung carcinoma cell line; assay: Antitumor activity against mouse Lewis lung carcinoma cell line allografted in male C57BL/6 mouse model assessed as increase in caspase 3 expression at 10 mg/kg, po measured every other day for 3 weeks by IHC analysis; type: functional, organism-based
# Summary of the method: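 Syngeneic model: 6-week-old male C57BL/6 mice given 3 × 10^5 LLC cells in 50 μL PBS subcutaneously in the flank. At day 7, mice were randomized to vehicle PO daily or 10 mg/kg PO every other day for 3 weeks. Caliper volume was taken every 2 days as ([…])/2, with tumor weight at end. Spleen size and weight were recorded. Ki67 and cleaved caspase-3 were scored by IHC (DAB, hematoxylin).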
# [6] = system: HCT-116; assay: Cytotoxicity against human HCT-116 cells assessed as inhibition of cell growth incubated for 48 hrs by WST-1 assay; type: functional, cell-based; settings: HCT-116, 48 h
# [7] = system: A549; assay: Inhibition of PLD1 L425A mutant (unknown origin) overexpressed in human A549 cells; type: cell-based
# Summary of the method: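 A549 cells transfected with wild-type PLD1, PLD1 mutants (L425A, F614A, F789A) or PLD2, then compound-treated. PLD activity measured as [3H]phosphatidylbutanol formed in the presence of 1-butanol after [3H]myristic acid labeling, expressed as % of total lipid cpm. At least three independent experiments.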
# [8] = system: NCI-H460; assay: Cytotoxicity against human NCI-H460 cells assessed as inhibition of cell growth incubated for 48 hrs by WST-1 assay; type: functional, cell-based; settings: NCI-H460, 48 h
# Summary of the method: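 WST-1 viability assay. Cells seeded at 5 × 10^3 per well and incubated 24 h at 37 °C, then exposed to drug for 48 h. Absorbance read at 450 nm, in triplicate. IC50 taken as the concentration giving 50% growth inhibition versus control.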
compound,measurement,setting,value
O=C(CCc1c[nH]c2ccccc12)Nc1cc(C(F)(F)F)cc(C(F)(F)F)c1,"remaining at 2 h, 10 µM",[1],94.6%
same,Activity,[2],Active
same,inhibition,[3],Active
same,"remaining at 0.5 h, 10 µM",[4],97.4%
same,Activity,[5],Active
same,pIC50,[6],4.54
same,inhibition,[7],Active
same,pIC50,[8],4.60
